Key:
Canis familiaris [1] = test: Myocardial contractility in an acutely instrumented anesthetized dog model at 0.03 mg/kg intravenous dose; type: functional, Canis lupus familiaris, Myocardium
Outline: (§1)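 Adult mongrel dogs of either sex, anesthetized with pentobarbital 35 mg/kg IV and maintained by infusion at 5 mg/kg per h. Control data collected for 30 min. Drug given IV in saline (or dilute HCl/NaOH diluted with saline), 0.1 mL/kg over 1 min. Ascending doses, usually half-log apart, 10-30 min between doses, one compound per dog. Recorded LV dP/dtmax, heart rate and aortic pressure as % change from control.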

Canis familiaris [2] = test: Mean arterial blood pressure (MABP) in an acutely instrumented anesthetized dog model at 1 mg/kg intravenous dose; type: functional, Canis lupus familiaris; outline: as §1
Canis familiaris [3] = test: Mean arterial blood pressure (MABP) in an acutely instrumented anesthetized dog model at 0.01 mg/kg intravenous dose; type: functional, Canis lupus familiaris; outline: as §1
Canis familiaris [4] = test: Heart rate (HR) in an acutely instrumented anesthetized dog model at 0.03 mg/kg intravenous dose; type: functional, Canis lupus familiaris; outline: as §1
Canis familiaris [5] = test: Heart rate (HR) in an acutely instrumented anesthetized dog model at […] intravenous dose; type: functional, Canis lupus familiaris
Canis familiaris [6] = test: Myocardial contractility in an acutely instrumented anesthetized dog model at 0.001 mg/kg intravenous dose; type: functional, Canis lupus familiaris, Myocardium; outline: as §1
Canis familiaris [7] = test: Heart rate (HR) in an acutely instrumented anesthetized dog model at 0.01 mg/kg intravenous dose; type: functional, Canis lupus familiaris; outline: as §1
Canis familiaris [8] = test: Myocardial contractility in an acutely instrumented anesthetized dog model at […] intravenous dose; type: functional, Canis lupus familiaris, Myocardium
Canis familiaris [9] = test: Heart rate (HR) in an acutely instrumented anesthetized dog model at 0.1 mg/kg intravenous dose; type: functional, Canis lupus familiaris; outline: as §1
Canis familiaris [10] = test: Mean arterial blood pressure (MABP) in an acutely instrumented anesthetized dog model at 0.1 mg/kg intravenous dose; type: functional, Canis lupus familiaris; outline: as §1
Canis familiaris [11] = test: Change from control in mean arterial blood pressure (MABP) in an acutely instrumented anesthetized dog model at […] intravenous dose
Canis familiaris [12] = test: Myocardial contractility in an acutely instrumented anesthetized dog model at 0.01 mg/kg intravenous dose; type: functional, Canis lupus familiaris, Myocardium; conditions: dose 0.1 mg/kg, in the assay text read “0.1 mg/kg” for “0.01 mg/kg”; outline: as §1
Canis familiaris [13] = test: Heart rate (HR) in an acutely instrumented anesthetized dog model at 1 mg/kg intravenous dose; type: functional, Canis lupus familiaris; outline: as §1
Canis familiaris [14] = test: Myocardial contractility in an acutely instrumented anesthetized dog model at 1 mg/kg intravenous dose; type: functional, Canis lupus familiaris, Myocardium; outline: as §1
Canis familiaris [15] = test: Mean arterial blood pressure (MABP) in an acutely instrumented anesthetized dog model at 0.03 mg/kg intravenous dose; type: functional, Canis lupus familiaris; outline: as §1
Canis familiaris [16] = test: Myocardial contractility in conscious dog model after 34-40 minutes at […] oral administration, activity >3 hr (p<0.05); type: functional, Canis lupus familiaris, Myocardium
Canis familiaris [17] = test: Mean arterial blood pressure (MABP) in an acutely instrumented anesthetized dog model at 0.001 mg/kg intravenous dose; type: functional, Canis lupus familiaris; outline: as §1
Canis familiaris [18] = test: Myocardial contractility in conscious dog model after 34-40 minutes at 0.1 mg/kg oral administration, range 5-10; type: functional, Canis lupus familiaris, Myocardium
Outline: (§2)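 Conscious, fasted adult mongrel dogs with surgically implanted devices for ECG, aortic pressure and flow, and LV pressure. Drug given by gavage as a solution or suspension, in single or multiple doses. Contractility recorded as % increase 34-40 min after dosing, with duration of response noted. Mean ± SEM; Student's t test, p < 0.05.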

Canis familiaris [19] = test: Mean arterial blood pressure (MABP) in an acutely instrumented anesthetized dog model at 0.003 mg/kg intravenous dose; type: functional, Canis lupus familiaris; outline: as §1
Canis familiaris [20] = test: Heart rate (HR) in an acutely instrumented anesthetized dog model at 0.001 mg/kg intravenous dose; type: functional, Canis lupus familiaris; outline: as §1
Canis familiaris [21] = test: Heart rate (HR) in an acutely instrumented anesthetized dog model at 0.003 mg/kg intravenous dose; type: functional, Canis lupus familiaris; outline: as §1
Canis familiaris [22] = test: Myocardial contractility in conscious dog model after 34-40 minutes at 1 mg/kg oral administration, activity >4 hr; type: functional, Canis lupus familiaris, Myocardium; outline: as §2
Canis familiaris [23] = test: Myocardial contractility in conscious dog model after 34-40 minutes at 1 mg/kg oral administration, activity 3-4 hr (p<0.05); type: functional, Canis lupus familiaris, Myocardium; outline: as §2
[24] = dose 0.01 mg/kg, in the assay text read “0.01 mg/kg” for “0.001 mg/kg”

For `Cc1nc(O)c(C#N)c(C)c1-c1ccc(-n2ccnc2)cc1`, the “Change from Control (LV dp/dt)” value (Canis familiaris [1]) was 86%, the MABP change from control (Canis familiaris [2]) was -49% and the MABP change from control (Canis familiaris [3]) was 0%. The HR change from control (Canis familiaris [4]) was 2%, the HR change from control (Canis familiaris [5]) was 16% and the “Change from Control (LV dp/dt)” value (Canis familiaris [6]; [24]) was 21%. The HR change from control (Canis familiaris [7]) was 1%, the “Change from Control (LV dp/dt)” value (Canis familiaris [8]) was 160% and the HR change from control (Canis familiaris [9]) was 15%. The MABP change from control (Canis familiaris [10]) was -17.5%, the MABP change from control (Canis familiaris [11]) was -35% and the “Change from Control (LV dp/dt)” value (Canis familiaris [12]) was 137%. For the same compound, the HR change from control (Canis familiaris [13]) was 26%, the “Change from Control (LV dp/dt)” value (Canis familiaris [14]) was 135% and the “MABP % change from control” value (Canis familiaris [15]) was -6.
With `Cc1c(-c2ccc(-n3ccnc3)cc2)cnc(O)c1C#N` the “Change from Control (LV dp/dt)” value (Canis familiaris [1]) was 12%, the MABP change from control (Canis familiaris [2]) was -2.5% and the MABP change from control (Canis familiaris [3]) was 1.5%. For the same compound, the HR change from control (Canis familiaris [4]) was 2%, the HR change from control (Canis familiaris [5]) was 7.5% and the “Change from Control (LV dp/dt)” value (Canis familiaris [6]; [24]) was 2.5%. For the same compound, the HR change from control (Canis familiaris [7]) was -0.5%, the “Change from Control (LV dp/dt)” value (Canis familiaris [8]) was 54% and the HR change from control (Canis familiaris [9]) was 4.5%. For the same compound, the MABP change from control (Canis familiaris [10]) was 5.5%, the MABP change from control (Canis familiaris [11]) was 9.7% and the “Change from Control (LV dp/dt)” value (Canis familiaris [12]) was 21%. For the same compound, the HR change from control (Canis familiaris [13]) was 19.5%, the “Change from Control (LV dp/dt)” value (Canis familiaris [14]) was 125.5% and the “MABP % change from control” value (Canis familiaris [15]) was 4.7.
In the case of `Cc1nc(O)ccc1-c1ccc(-n2ccnc2)cc1`, the “Change from Control (LV dp/dt)” value (Canis familiaris [1]) was 85%, the MABP change from control (Canis familiaris [2]) was -19.5% and the MABP change from control (Canis familiaris [3]) was -2.5%. For the same compound, the HR change from control (Canis familiaris [4]) was 9%, the HR change from control (Canis familiaris [5]) was 26% and the “Change from Control (LV dp/dt)” value (Canis familiaris [6]; [24]) was 36%. The HR change from control (Canis familiaris [7]) was 3%, the “Change from Control (LV dp/dt)” value (Canis familiaris [8]) was 121% and the HR change from control (Canis familiaris [9]) was 17%. The MABP change from control (Canis familiaris [10]) was -9.5%, the MABP change from control (Canis familiaris [11]) was -20% and the “Change from Control (LV dp/dt)” value (Canis familiaris [12]) was 109%. For the same compound, the HR change from control (Canis familiaris [13]) was 29%, the “Change from Control (LV dp/dt)” value (Canis familiaris [14]) was 122% and the “MABP % change from control” value (Canis familiaris [15]) was -2.
Compound `Cc1nc(O)c(C#N)cc1-c1ccc(-n2ccnc2)cc1` has an Increase contractility (Canis familiaris [16]) of 35%, an MABP (Canis familiaris [17]) of -1 and an Increase contractility (Canis familiaris [18]) of 10%. The “Change from Control (LV dp/dt)” value (Canis familiaris [1]) was 122.7%, the MABP change from control (Canis familiaris [3]) was 0.75% and the HR change from control (Canis familiaris [4]) was 14%. For the same compound, the “Change from Control (LV dp/dt)” value (Canis familiaris [6]) was 4.5%, the “Change from Control (LV dp/dt)” value (Canis familiaris [6]; [24]) was 50.3% and the MABP change from control (Canis familiaris [19]) was 1.7%. For the same compound, the HR change from control (Canis familiaris [20]) was 1%, the HR change from control (Canis familiaris [7]) was 4.5% and the HR change from control (Canis familiaris [21]) was 3%. It also gave an HR change from control (Canis familiaris [9]) of 34.7%, an Increase contractility (Canis familiaris [22]) of 75% and an MABP change from control (Canis familiaris [10]) of -9.7%. The “Change from Control (LV dp/dt)” value (Canis familiaris [12]) was 154% and the “MABP % change from control” value (Canis familiaris [15]) was -2.2.
In the case of `Cc1nc(O)c(N)cc1-c1ccc(-n2ccnc2)cc1`, the “Change from Control (LV dp/dt)” value (Canis familiaris [1]) was 80.5%, the MABP change from control (Canis familiaris [2]) was -27.5% and the MABP change from control (Canis familiaris [3]) was 0.5%. The HR change from control (Canis familiaris [4]) was 12%, the HR change from control (Canis familiaris [5]) was 21.5% and the “Change from Control (LV dp/dt)” value (Canis familiaris [6]; [24]) was 24.5%. The HR change from control (Canis familiaris [7]) was -1.5%, the “Change from Control (LV dp/dt)” value (Canis familiaris [8]) was 125.5% and the HR change from control (Canis familiaris [9]) was 18%. For the same compound, the MABP change from control (Canis familiaris [10]) was -5%, the MABP change from control (Canis familiaris [11]) was -17.5% and the “Change from Control (LV dp/dt)” value (Canis familiaris [12]) was 134.5%. For the same compound, the HR change from control (Canis familiaris [13]) was 22%, the “Change from Control (LV dp/dt)” value (Canis familiaris [14]) was 105.5% and the “MABP % change from control” value (Canis familiaris [15]) was 1.
With `Cc1c(-c2ccc(-n3ccnc3)cc2)cc(C#N)c(=O)n1C` the “Change from Control (LV dp/dt)” value (Canis familiaris [1]) was 10%, the MABP change from control (Canis familiaris [2]) was 0.5% and the MABP change from control (Canis familiaris [3]) was 2%. For the same compound, the HR change from control (Canis familiaris [4]) was 0%, the HR change from control (Canis familiaris [5]) was 2% and the “Change from Control (LV dp/dt)” value (Canis familiaris [6]; [24]) was 8%. The HR change from control (Canis familiaris [7]) was 1%, the “Change from Control (LV dp/dt)” value (Canis familiaris [8]) was 18% and the HR change from control (Canis familiaris [9]) was 3%. For the same compound, the MABP change from control (Canis familiaris [10]) was 2%, the MABP change from control (Canis familiaris [11]) was 1.5% and the “Change from Control (LV dp/dt)” value (Canis familiaris [12]) was 16%. The HR change from control (Canis familiaris [13]) was 3%, the “Change from Control (LV dp/dt)” value (Canis familiaris [14]) was 39% and the “MABP % change from control” value (Canis familiaris [15]) was 1.
With `Cc1[nH]c(=O)c(C#N)cc1-c1ccncc1` [MILRINONE] the “Change from Control (LV dp/dt)” value (Canis familiaris [1]) was 77.5%, the MABP change from control (Canis familiaris [2]) was -36.9% and the MABP change from control (Canis familiaris [3]) was -2%. The HR change from control (Canis familiaris [4]) was 13.5%, the HR change from control (Canis familiaris [5]) was 39.2% and the “Change from Control (LV dp/dt)” value (Canis familiaris [6]; [24]) was 30.5%. For the same compound, the Increase contractility (Canis familiaris [23]) was 45%, the HR change from control (Canis familiaris [7]) was 3% and the “Change from Control (LV dp/dt)” value (Canis familiaris [8]) was 142.5%. For the same compound, the HR change from control (Canis familiaris [9]) was 27%, the MABP change from control (Canis familiaris [10]) was -13% and the MABP change from control (Canis familiaris [11]) was -19.9%. For the same compound, the “Change from Control (LV dp/dt)” value (Canis familiaris [12]) was 113%, the HR change from control (Canis familiaris [13]) was 48.5% and the “Change from Control (LV dp/dt)” value (Canis familiaris [14]) was 148.5%. For the same compound, the “MABP % change from control” value (Canis familiaris [15]) was -8.

From ChEMBL document CHEMBL1123756, “Cardiotonic agents. 5. 1,2-Dihydro-5-[4-(1H-imidazol-1-yl)phenyl]-6-methyl-2-oxo-3- pyridinecarbonitriles and related compounds. Synthesis and inotropic activity” (J Med Chem, 1987)
